Laboratory results: ChEMBL document CHEMBL3045249, “Synthesis of glucose-fipronil conjugate and its phloem mobility” (J Agric Food Chem, 2011)
Values after ≈ are worked out from the molar mass of the structure shown.

Assays:
[1] = test system: Root; assay: Drug metabolism in adult Ricinus communis (castor bean) roots assessed as compound conversion to fipronil at 2 mM measured 48 to 72 hr post treatment; type: ADME; conditions: 2000 µM
Outline: (§1)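 Adult castor bean plants. On each of two fully expanded leaves, 100 mm2 of the adaxial surface was abraded with a Celite slurry, rinsed and blotted dry. 200 μL of aqueous GTF in 0.1% Tween 80/10% acetone was applied per leaf; vehicle alone served as control. After 48 and 72 h, plants were cut into apical leaves, upper stem, lower stem and roots (three replicates). 2 g tissue was acetone-extracted with 15 min sonication. Fipronil was quantified by C18 HPLC (acetonitrile/water 50:50, 1.0 mL/min, 210 nm) against external calibration.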

[2] = test system: Lower stem; assay: Drug metabolism in adult Ricinus communis (castor bean) lower stem assessed as compound conversion to fipronil at 2 mM measured 48 to 72 hr post treatment; type: ADME; conditions: 2000 µM; outline: as §1
[3] = test system: Upper stem; assay: Drug metabolism in adult Ricinus communis (castor bean) upper stem assessed as compound conversion to fipronil at 2 mM measured 48 to 72 hr post treatment; type: ADME; conditions: 2000 µM; outline: as §1
[4] = test system: Apical leaf; assay: Drug metabolism in adult Ricinus communis (castor bean) apical leaves assessed as compound conversion to fipronil at 2 mM measured 48 to 72 hr post treatment; type: ADME; conditions: 2000 µM; outline: as §1
[5] = test system: Root; assay: Drug metabolism in adult Ricinus communis (castor bean) roots assessed as compound conversion to fipronil at 2 mM measured 48 to 72 hr post treatment by HPLC-MS method; type: ADME; conditions: 2000 µM; outline: as §1
[6] = test system: Lower stem; assay: Drug metabolism in adult Ricinus communis (castor bean) lower stem assessed as compound conversion to fipronil at 2 mM measured 48 to 72 hr post treatment by HPLC-MS method; type: ADME; conditions: 2000 µM; outline: as §1
[7] = test system: Upper stem; assay: Drug metabolism in adult Ricinus communis (castor bean) upper stem assessed as compound conversion to fipronil at 2 mM measured 48 to 72 hr post treatment by HPLC-MS method; type: ADME; conditions: 2000 µM; outline: as §1
[8] = test system: Apical leaf; assay: Drug metabolism in adult Ricinus communis (castor bean) apical leaves assessed as compound conversion to fipronil at 2 mM measured 48 to 72 hr post treatment by HPLC-MS method; type: ADME; conditions: 2000 µM; outline: as §1
[9] = test system: Phloem; assay: Phloem mobility in Ricinus communis (castor bean) seedlings phloem sap assessed as drug level at 200 uM measured 7 hr post dose by DiBAC4 indicator based flow cytometry relative to untreated control; type: ADME
[10] = test system: Phloem; assay: Phloem mobility in Ricinus communis (castor bean) seedlings phloem sap assessed as drug level at 200 uM by HPLC-MS method; type: ADME
Outline: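 Six-day castor bean seedlings, endosperm removed. After 1 h the hypocotyl was severed and phloem sap collected from the upper hypocotyl. Sap was analysed by C18 HPLC (acetonitrile/water 50:50, 1.0 mL/min, 210 nm, 25 °C) with external calibration; identity was confirmed by positive-ion APCI-MS.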

[11] = test system: Phloem; assay: Phloem mobility in Ricinus communis (castor bean) seedlings phloem sap assessed as drug level at 200 uM measured 3.5 hr post dose by DiBAC4 indicator based flow cytometry relative to untreated control; type: ADME
[12] = test system: Phloem; assay: Phloem mobility in Ricinus communis (castor bean) seedlings phloem sap assessed as drug level at 200 uM measured 8 hr post dose by DiBAC4 indicator based flow cytometry; type: ADME
Outline: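 Protoplasts from cotyledons were isolated by 4 h digestion at 28 °C in cellulase/pectinase with 0.6 M mannitol and MES pH 5.8. They were suspended in buffer with 200 μM compound, or none for control, and shaken at 28 °C for 8 h. Every 2 h, samples were stained with 2 μM DiBAC4(3) for 30 min. Fluorescence of 20000 viable cells was read by flow cytometry (ex 488/em 530 nm) and expressed relative to fresh cells; n = 3, Duncan's test.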

[13] = test system: Plutella xylostella; assay: Insecticidal activity against Plutella xylostella (diamondback moth) third-instar larvae measured 24 hr post dose by leaf disk dipping assay; type: functional; conditions: foliar
Outline: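 Third-instar larvae, leaf disk dip. Compounds were dissolved in acetone and suspended in water with 0.1% Tween 80. 5.5 cm leaf disks were dipped 30 s and air-dried 2 h, then 10 larvae were placed per dish. Control was 10% acetone/0.1% Tween 80. Incubation at 26 ± 2 °C, 70% RH, 16:8 h light/dark; five replicates. Mortality was scored at 24 h and LC50 derived with 95% confidence limits.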

N#Cc1nn(-c2c(Cl)cc(C(F)(F)F)cc2Cl)c(NCc2cn([C@@H]3O[C@H](CO)[C@@H](O)[C@H](O)[C@H]3O)nn2)c1[S+]([O-])C(F)(F)F (stereo not given in full)
Drug metabolism [1]: Active | Drug metabolism [2]: Active | Drug metabolism [3]: Active | Drug metabolism [4]: Active | Drug metabolism [5]: Active | Drug metabolism [6]: Active | Drug metabolism [7]: Active | Drug metabolism [8]: Active | fold change (FC) [9]: 0.45 | Drug mobility [10]: Active | fold change (FC) [11]: 0.25 | Drug mobility [12]: Active

N#Cc1nn(-c2c(Cl)cc(C(F)(F)F)cc2Cl)c(N)c1[S+]([O-])C(F)(F)F (stereo not given) [FIPRONIL]
LC50 [13]: 21.4 µg/mL (≈ 48.9 µM) | Drug mobility [10]: Not Active | Drug mobility [12]: Not Active
